Blank lines part the entries; values can stand above or below the compound they belong to. The source made the active and inactive calls. The calls are words filed in the database; no cut-off is given here.
Legend:
[1] = Antiproliferative activity against human CRL1739 cells by MTT assay; assay type: functional, cell-based
How it was run: (§1)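 Cells were grown in medium with 10% heat-inactivated FBS, penicillin G and streptomycin, and were plated in 96-well plates. One day after seeding, they were exposed for 72 h to 0–100 µM compound (DMSO stock diluted in complete medium, final DMSO 1%). Viability was read by MTT reduction. IC50 values came from fitting the dose-response curves to a sigmoidal model.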

MRC5 = experiment: Antiproliferative activity against human MRC5 cells by MTT assay; assay type: cell-based; how it was run: as §1
HTB-1 = experiment: (§2) Antiproliferative activity against human HTB-1 cells by MTT assay; assay type: functional, cell-based; how it was run: as §1
SK-MES-1 = experiment: Antiproliferative activity against human SKMES1 cells by MTT assay; assay type: functional, cell-based; how it was run: as §1
J82 = experiment: Antiproliferative activity against human J82 cells by MTT assay; assay type: functional, cell-based; how it was run: as §1
AGS = experiment: Antiproliferative activity against human AGS cells by MTT assay; assay type: functional, cell-based; how it was run: as §1
[2] = Antiproliferative activity against human CCL171 cells by MTT assay; assay type: cell-based; how it was run: as §1
HTB-58 = experiment: (§3) Antiproliferative activity against human HTB-58 cells by MTT assay; assay type: functional, cell-based; how it was run: as §1
[3] = as §2; assay type: functional, cell-based; how it was run: as §1
[4] = as §3; assay type: functional, cell-based; how it was run: as §1

SMILES: COc1ccc2c(c1)C(=O)c1c(NCCc3ccc(O)cc3)c(OC)cc3ccnc-2c13 [DAURIOXOISOPORPHINE A]
IC50 [1]: > 3000 nM | IC50 [3]: > 3000 nM | IC50 (SK-MES-1): > 3000 nM | IC50 (J82): > 3000 nM | IC50 (AGS): > 3000 nM | IC50 [4]: > 3000 nM

SMILES: COc1ccc2c(c1)C(=O)c1c(N)c(OC)c(OC)c3ccnc-2c13 [DAURIOXOISOPORPHINE B]
IC50 [1]: > 3000 nM | IC50 [3]: > 3000 nM | IC50 (SK-MES-1): > 3000 nM | IC50 (J82): > 3000 nM | IC50 (AGS): > 3000 nM | IC50 [4]: > 3000 nM

SMILES: COc1cc2ccnc3c2c(c1[N+](=O)[O-])C(=O)c1ccccc1-3
IC50 [1]: > 2090 nM | IC50 [3]: > 2090 nM | IC50 (SK-MES-1): > 2090 nM | IC50 (J82): > 2090 nM | IC50 (AGS): > 2090 nM | IC50 [4]: > 2090 nM

SMILES: CNc1c(OC)cc2ccnc3c2c1C(=O)c1cc(OC)ccc1-3 [DAURIOXOISOAPORPHINE C]
IC50 [1]: > 2090 nM | IC50 [3]: > 2090 nM | IC50 (SK-MES-1): > 2090 nM | IC50 (J82): > 2090 nM | IC50 (AGS): > 2090 nM | IC50 [4]: > 2090 nM

SMILES: COc1cc2c3c(nccc3c1)-c1ccccc1C2=O
IC50 [1]: > 2090 nM | IC50 [3]: > 2090 nM | IC50 (SK-MES-1): > 2090 nM | IC50 (J82): > 2090 nM | IC50 (AGS): > 2090 nM | IC50 [4]: > 2090 nM

SMILES: COc1ccc2c(c1)C(=O)c1c(NCCc3ccc(O)cc3)c(OC)c(OC)c3ccnc-2c13 [TYRAMINOPORPINE]
IC50 [1]: > 2090 nM | IC50 [3]: > 2090 nM | IC50 (SK-MES-1): > 2090 nM | IC50 (J82): > 2090 nM | IC50 (AGS): > 2090 nM | IC50 [4]: > 2090 nM

SMILES: COc1cc2c3c(nccc3c1N)-c1ccccc1C2=O
IC50 [1]: > 2090 nM | IC50 [3]: > 2090 nM | IC50 (SK-MES-1): > 2090 nM | IC50 (J82): > 2090 nM | IC50 (AGS): > 2090 nM | IC50 [4]: > 2090 nM

SMILES: COc1cc2c3c(c1[N+](=O)[O-])CCN=C3c1ccccc1C2=O
IC50 [1]: > 2090 nM | IC50 [3]: > 2090 nM | IC50 (SK-MES-1): > 2090 nM | IC50 (J82): > 2090 nM | IC50 (AGS): > 2090 nM | IC50 [4]: > 2090 nM

Now from value to compound, other results behind:

IC50 (AGS): 4500 nM
SMILES: COc1cc2c3c(nccc3c1[N+](=O)[O-])-c1ccccc1C2=O
IC50 [1]: 4500 nM | Activity (MRC5): Non-toxic | Activity (HTB-1): inactive | Activity (SK-MES-1): inactive | Activity (J82): inactive | Activity [2]: Non-toxic | Activity (HTB-58): inactive

IC50 (SK-MES-1): > 2090 nM | IC50 (AGS): > 2090 nM
SMILES: COc1cc2c3c(c1[N+](=O)[O-])C(=O)c1ccccc1C3=NCC2
IC50 [1]: > 2090 nM | IC50 [3]: > 2090 nM | IC50 (J82): > 2090 nM | IC50 [4]: > 2090 nM

IC50 (SK-MES-1): > 2090 nM | IC50 (AGS): > 2090 nM
SMILES: COc1cc2c3c(c1)C(=O)c1ccccc1C3=NCC2
IC50 [1]: > 2090 nM | IC50 [3]: > 2090 nM | IC50 (J82): > 2090 nM | IC50 [4]: > 2090 nM

IC50 (SK-MES-1): > 2090 nM | IC50 (AGS): > 2090 nM
SMILES: COc1cc2ccnc3c2c(c1N)C(=O)c1ccccc1-3 [LAKSHMININE]
IC50 [1]: > 2090 nM | IC50 [3]: > 2090 nM | IC50 (J82): > 2090 nM | IC50 [4]: > 2090 nM
